In assay [1] the target is T1, Sphingomyelin phosphodiesterase (Homo sapiens) (UniProt P17405).
T1 sequence (whole entry): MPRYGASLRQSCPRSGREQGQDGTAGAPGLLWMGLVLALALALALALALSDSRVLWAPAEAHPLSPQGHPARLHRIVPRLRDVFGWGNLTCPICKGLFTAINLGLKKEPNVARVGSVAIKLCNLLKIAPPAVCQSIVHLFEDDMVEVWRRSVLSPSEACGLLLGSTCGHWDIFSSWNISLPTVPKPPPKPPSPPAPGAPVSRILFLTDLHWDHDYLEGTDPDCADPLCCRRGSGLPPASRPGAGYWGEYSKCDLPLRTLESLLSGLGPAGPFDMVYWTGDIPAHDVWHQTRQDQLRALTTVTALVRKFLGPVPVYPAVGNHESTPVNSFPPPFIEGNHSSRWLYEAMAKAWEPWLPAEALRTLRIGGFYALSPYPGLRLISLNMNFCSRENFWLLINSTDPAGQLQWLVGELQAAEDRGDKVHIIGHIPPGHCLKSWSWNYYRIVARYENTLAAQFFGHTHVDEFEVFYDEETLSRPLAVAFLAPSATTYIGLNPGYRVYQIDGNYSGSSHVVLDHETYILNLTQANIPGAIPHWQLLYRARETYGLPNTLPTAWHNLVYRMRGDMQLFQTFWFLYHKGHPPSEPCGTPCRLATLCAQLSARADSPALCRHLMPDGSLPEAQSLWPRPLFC
The assay can be described thus: Inhibition of human GFP-tagged ASM expressed in dog MDCK cells using sphingomyelin as substrate at 5 uM incubated for 48 hrs by Amplex Red dye based fluorescence analysis. It is filed as cell-based. An outline of the steps: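 MDCK cells stably expressing human SMPD1-GFP treated 48 h at 5 µM. Whole-cell lysate, made without DTT, mixed with 50 mM sodium acetate pH 5.0 plus sphingomyelin and held 1 h at 37 °C. pH then raised to 7.4 with Amplex Red mix (100 µM Amplex Red, 2 U/mL HRP, 0.2 U/mL choline oxidase, 8 U/mL alkaline phosphatase, 100 mM Tris pH 8.0), 60 min at 37 °C. Fluorescence read at Ex 540/Em 590 nm. Controls: 0.1 U/mL SMase (positive), buffer alone (negative).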

For the next assay, the system named is Caco-2. The assay can be described thus: Antiproliferative activity against human Caco-2 cells expressing wild type KRAS assessed as reduction in cell growth incubated for 72 hrs by CyQuant proliferation assay. It is filed as functional, cell-based. To be noted: Caco-2, 72 h. The essentials:
(§1)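 Cells seeded in 96-well plates; after 24 h fresh growth medium with 0.1% DMSO vehicle or drug added (highest dose 30 µM for cancer lines), grown 72 h at 37 °C, 5% CO2. Live cell number measured by CyQUANT fluorescence. IC50 from three independent experiments. MEFs were isogenic lines carrying oncogenic BRAF or KRAS.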

The test system of assay [2] is MIA PaCa-2. The assay can be described thus: Antitumor activity human MIA PaCa-2 cells harboring KRAS mutation xenografted in nu/nu mouse assessed as induction of apoptosis by measuring increase in cleaved caspase 3 level in tumor at 1 to 5 mg/kg, ip administered once daily for 5 days with 2 days break by immunohistochemistry. It is filed as functional, organism-based. To be noted: dose 1-5 mg/kg, time 5.0 day. An outline of the steps:
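Paraffin tumor sections of 4–5 µm were deparaffinized and given heat antigen retrieval in 10 mM sodium citrate. Endogenous peroxidase was quenched and sections blocked in 2.5% normal goat serum. Primary antibody (pERK or cleaved caspase 3) applied overnight at 4 °C, biotinylated secondary 1:250 for 45 min at rt, then ABC reagent 30 min and DAB development. Rabbit IgG served as control.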

The test system of another assay is BXPC-3. The assay can be described thus: Antitumor activity against human BXPC-3 cells harboring wild type KRAS xenografted in nu/nu mouse assessed as reduction in tumor growth at 1 mg/kg, ip administered once daily for 5 days with 2 days break by caliper analysis. To be noted: time 5.0 day. It is filed as functional, organism-based. The essentials:
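BxPC3 xenografts in nu/nu mice dosed i.p. with compound or DMSO vehicle on a schedule of daily for 5 days and 2 days off. Tumor size measured by external caliper every 3–4 days.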
(In general: Xenograft models place foreign cells or tissue in a host animal.)

For the next assay, the system named is NCI-H1299. The assay can be described thus: Antiproliferative activity against human NCI-H1299 cells expressing wild type KRAS assessed as reduction in cell growth incubated for 72 hrs by CyQuant proliferation assay. It is filed as functional, cell-based. To be noted: NCI-H1299, 72 h. An outline of the steps: as §1
The subject of the next assay is MDCK. The assay can be described thus: Inhibition of ASM in dog MDCK cells co-expressing recombinant full length mGFP-tagged KRAS G12V mutant and mCherry-CAAX assessed as reduction in plasma membrane localization of KRAS mutant incubated for 48 hrs by confocal microscopic analysis relative to control. It is filed as cell membranes. To be noted: Canis lupus familiaris. The essentials: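 MDCK cells stably co-expressing mGFP-KRAS G12V or mGFP-LactC2 with mCherry-CAAX (HRAS 179–189 C181S/C184S) grown on coverslips in DMEM/10% FBS. Treated 48 h with 0.1% DMSO or graded drug, fixed in 4% paraformaldehyde, then quantitative confocal imaging. Mislocalization scored as the Manders fraction of mCherry-CAAX co-localizing with the GFP probe. IC50 and Emax from three independent experiments.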

In the next assay the test system is HEC-1-A. The assay can be described thus: Antiproliferative activity against human HEC-1-A cells expressing mutant KRAS assessed as reduction in cell growth incubated for 72 hrs by CyQuant proliferation assay. It is filed as functional, cell-based. The essentials: as §1
For the next assay, the system named is HEC-1B cell line. The assay can be described thus: Antiproliferative activity against human HEC-1B cells expressing mutant KRAS assessed as reduction in cell growth incubated for 72 hrs by CyQuant proliferation assay. It is filed as functional, cell-based. An outline of the steps: as §1
In assay [3] the test system is MIA PaCa-2. The assay can be described thus: Antitumor activity against human MIA PaCa-2 cells harboring KRAS mutant xenografted in nu/nu mouse assessed as reduction in tumor growth at 1 to 5 mg/kg, ip administered once daily for 5 days with 2 days break by caliper analysis. The following applies: dose 1-5 mg/kg, time 5.0 day. It is filed as functional, organism-based. An outline of the steps: (§2)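 Female nu/nu mice given 2 × 10⁶ early-passage MiaPaCa-2 cells subcutaneously in the right flank, randomized 10 per group. Dosing began when tumors reached 100 mm³: 1, 2.5 or 5 mg/kg i.p. daily for 5 days with 2 days off, vehicle DMSO. Caliper readings every 3–4 days, V = 0.52 × length × width². Animals sacrificed when any tumor reached 1500 mm³.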

Assay [4] relates to MIA PaCa-2. The assay can be described thus: Antiproliferative activity against human MIA PaCa-2 cells expressing KRAS mutant assessed as reduction in cell growth incubated for 72 hrs by CyQuant proliferation assay. The following applies: MIA PaCa-2, 72 h. It is filed as functional, cell-based. The essentials: as §1
Assay [5] deals with MIA PaCa-2. The assay can be described thus: Antitumor activity against human MIA PaCa-2 cells harboring KRAS mutant xenografted in nu/nu mouse assessed as reduction in tumor growth at 2.5 to 5 mg/kg, ip administered once daily for 5 days with 2 days break by caliper analysis. It is filed as functional, organism-based. The following applies: dose 2.5-5 mg/kg, time 5.0 day. The essentials:
as §2

Calls of active or inactive are those of the source. The calls are words filed in the database; no cut-off is given here.

What is called IC50 is the midpoint of a concentration-inhibition curve. With `COc1ccc([C@@H](C)N(CC=C(c2ccccc2)c2ccccc2)CCN2CCCC2)cc1`, the inhibition entry in [1] was “Active”. For the same compound, the IC50 was found to be 4.2 µM with Caco-2; 8 µM in the assay with NCI-H1299; 2.3 µM in the assay on HEC-1-A; 3 µM in the assay with HEC-1B cell line; 3.1 µM with MIA PaCa-2 [4]. Besides, the outcome in the assay on MIA PaCa-2 [2] and in the assay on MIA PaCa-2 [3] was Active. In addition, in the assay on BXPC-3, the result was inactive. The Emax in the assay with MDCK worked out at 0.85.

Consider `COc1ccc([C@@H](C)N(CC=C(c2ccccc2)c2ccccc2)CCCN2CCN(C)CC2)cc1`, for which the inhibition result in assay [1] is “Active”. Also, the result in the assay on MIA PaCa-2 [2] and in the assay on MIA PaCa-2 [5] was Active. In addition, the Emax with MDCK is 0.81.

The record behind these values is ChEMBL document CHEMBL4814013, “Scaffold repurposing of fendiline: Identification of potent KRAS plasma membrane localization inhibitors” (Eur J Med Chem, 2021).
